Assay results pooled from the literature.

COc1c(N2C[C@@H]3CCCN[C@@H]3C2)c(F)cc2c(=O)c(C(=O)O)cn(C3CC3)c12  MIC (Escherichia coli; microbial growth; ATCC25922): 0.03 µM
N.N.[Cl][Pt][Cl]  IC50 (HK-2; cell growth or viability, MTT; 72 h): 7.59 µM
Oc1c(Br)cc(Br)cc1-c1[nH]c(Br)c(Br)c1Br  MIC (Staphylococcus aureus; microbial growth; ATCC29213 MSSA): 0.58 µM
CN[C@H](CC(C)C)C(=O)N[C@H]1C(=O)N[C@@H](CC(N)=O)C(=O)N[C@H]2C(=O)N[C@H]3C(=O)N[C@H](C(=O)N[C@H](C(=O)O)c4cc(O)cc(O)c4-c4cc3ccc4O)[C@H](O)c3ccc(c(Cl)c3)Oc3cc2cc(c3O[C@@H]2O[C@H](CO)[C@@H](O)[C@H](O)[C@H]2O[C@H]2C[C@](C)(N)[C@H](O)[C@H](C)O2)Oc2ccc(cc2Cl)[C@H]1O  MIC (Staphylococcus aureus; microbial growth, broth dilution; MRSA; 24 h, drug-resistant strain): 0.67 µM
O=c1ccc2nc3ccc(O)cc3oc-2c1  MIC (Escherichia coli; microbial growth; 24 h): > 32 µg/mL
COc1c(N2CC3CCCNC3C2)c(F)cc2c(=O)c(C(=O)OCc3cnc([N+](=O)[O-])s3)cn(C3CC3)c12 (centres unmarked)  MIC (Escherichia coli; microbial growth; ATCC25922): 0.09 µM
O=c1ccc2nc3ccc(OCc4ccc([N+](=O)[O-])o4)cc3oc-2c1  MIC (Staphylococcus aureus; microbial growth; MRSA; 24 h): > 32 µg/mL
Oc1c(Cl)cc(Cl)cc1-c1[nH]c(Cl)c(Cl)c1Cl  MIC (Staphylococcus aureus; microbial growth; BAA44 MRSA): 0.06 µM
